We go through 4 molecules from ChEMBL document CHEMBL4354819, “Discovery of Novel Small Molecule Dual Inhibitors Targeting Toll-Like Receptors 7 and 8” (J Med Chem, 2019).

Molecules are shown by their SMILES. Activity calls are given as the source filed them. The calls are words filed in the database; no cut-off is given here.

The subject of data set [1] is THP-1. In words: Cytotoxicity against human THP1 cells transfected with human TLR7/8 assessed as reduction in cell viability at 0.5 to 20 uM incubated for 16 hrs by WST-1 assay. Format: cell-based. The settings on record: thp-1, 16 h.
Data set [2] has as its system HEK293. In words: Cytotoxicity against human HEK293 cells transfected with human TLR7 assessed as reduction in cell viability at 0.5 to 20 uM incubated for 16 hrs by WST-1 assay. Format: cell-based. The settings on record: hek293, 16 h. On the technique in general: Tetrazolium assays rely on reduction of a dye to a coloured formazan, in cell work by metabolically active cells.

A further data set concerns the target T1, Toll-like receptor 8 (Homo sapiens, UniProt Q9NR97).
T1 sequence (Q9NR97 whole entry): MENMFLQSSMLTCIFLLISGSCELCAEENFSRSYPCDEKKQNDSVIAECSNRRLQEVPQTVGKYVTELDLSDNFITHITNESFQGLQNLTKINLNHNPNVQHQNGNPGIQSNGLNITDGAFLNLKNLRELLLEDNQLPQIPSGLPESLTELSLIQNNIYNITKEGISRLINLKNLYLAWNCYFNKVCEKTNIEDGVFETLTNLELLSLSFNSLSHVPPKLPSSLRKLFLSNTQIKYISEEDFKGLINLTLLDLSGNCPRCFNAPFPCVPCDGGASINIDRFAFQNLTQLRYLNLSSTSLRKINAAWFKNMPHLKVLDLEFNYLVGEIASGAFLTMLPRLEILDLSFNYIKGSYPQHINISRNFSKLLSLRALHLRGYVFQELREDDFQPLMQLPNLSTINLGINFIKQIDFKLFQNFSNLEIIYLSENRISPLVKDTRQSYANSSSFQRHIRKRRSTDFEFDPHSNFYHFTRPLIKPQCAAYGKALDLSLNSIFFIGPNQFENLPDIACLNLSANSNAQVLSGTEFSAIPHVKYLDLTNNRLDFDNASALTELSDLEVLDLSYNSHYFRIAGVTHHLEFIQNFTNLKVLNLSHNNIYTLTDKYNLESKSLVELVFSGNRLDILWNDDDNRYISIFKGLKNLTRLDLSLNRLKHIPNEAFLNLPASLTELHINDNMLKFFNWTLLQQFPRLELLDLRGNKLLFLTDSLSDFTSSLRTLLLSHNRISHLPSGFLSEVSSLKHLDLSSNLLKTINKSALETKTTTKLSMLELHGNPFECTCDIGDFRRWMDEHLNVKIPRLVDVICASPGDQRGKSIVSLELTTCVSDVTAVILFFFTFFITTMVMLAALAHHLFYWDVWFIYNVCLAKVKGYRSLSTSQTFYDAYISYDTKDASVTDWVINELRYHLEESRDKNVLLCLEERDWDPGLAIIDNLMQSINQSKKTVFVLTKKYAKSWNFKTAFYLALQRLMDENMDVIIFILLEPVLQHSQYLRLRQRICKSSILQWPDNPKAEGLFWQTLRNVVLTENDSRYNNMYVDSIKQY
In words: Inhibition of human TLR8 expressed in HEK293 cells assessed as reduction in R848-induced NFkappaB production incubated for 16 hrs by quanti-blue SEAP assay. Format: cell-based. Put shortly: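 HEK 293-Blue cells stably expressing hTLR7 or hTLR8 with an inducible SEAP reporter were incubated 16 h with compound under 1 µg/mL R848 stimulation. SEAP was read at 620 nm. Data were normalized to the R848 control, and IC50 was taken from concentration-response curves. […] Mean ± s.d., n = 3 independent experiments.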

For data set [3], the system named is HEK293. In words: Cytotoxicity against human HEK293 cells transfected with human TLR8 assessed as reduction in cell viability at 0.5 to 20 uM incubated for 16 hrs by WST-1 assay. The settings on record: hek293, 16 h. The data set is classed as cell-based.
For data set [4], the system named is HEK293. In words: Cytotoxicity against human HEK293 cells transfected with human TLR8 assessed as reduction in cell viability at 100 uM incubated for 16 hrs by WST-1 assay. Format: cell-based. The settings on record: hek293, 16 h.
Data set [5] addresses T2, Toll-like receptor 8 (Homo sapiens) (UniProt Q9NR97).
T2 sequence (whole entry): T1 sequence (Q9NR97 whole entry)
In words: Inhibition of human TLR8 expressed in HEK293 cells assessed as reduction in TNFalpha-induced NFkappaB production incubated for 16 hrs by quanti-blue SEAP assay. Format: cell-based. Put shortly:
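HEK 293 hTLR8 SEAP reporter cells were stimulated with recombinant hTNF-α and incubated with compound for 16 h. SEAP absorbance was read at 620 nm and compared with 50% DMSO-treated and untreated wells.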

For data set [6], the system named is HEK293. In words: Cytotoxicity against human HEK293 cells transfected with human TLR7 assessed as reduction in cell viability at 100 uM incubated for 16 hrs by WST-1 assay. Format: cell-based. The settings on record: hek293, 16 h.
In another data set the test system is RAW264.7. In words: Cytotoxicity against mouse RAW264.7 cells assessed as reduction in cell viability at 0.5 to 20 uM incubated for 16 hrs by WST-1 assay. The data set is classed as cell-based. To be noted: raw264.7, 16 h.
Data set [7] has as its target T2, Toll-like receptor 8 (Homo sapiens). In words: Inhibition of human TLR8 expressed in HEK293 cells assessed as reduction in IL1beta production incubated for 24 hrs by ELISA. The data set is classed as cell-based. On the technique in general: ELISA stands for enzyme-linked immunosorbent assay.
Data set [8] concerns THP-1. In words: Inhibition of IFN mediated immune response in human THP1 cells assessed as inhibition of G3-YSD-induced cGAS signalling pathway at 0.5 to 5 uM incubated for 16 hrs by luciferase assay. The data set is classed as functional, cell-based. Put shortly: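 THP1-Dual monocytes carrying Lucia luciferase and SEAP reporters were stimulated with 3p-hpRNA (RIG-I agonist) or Y-form dsDNA G3-YSD (cGAS agonist), with or without compound. Secreted Lucia luciferase luminescence was measured as the type I IFN read-out. Mean ± s.d., n = 3 independent experiments.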

Take `O=C(Nc1ccc(Oc2cc(C(F)(F)F)cc(C(F)(F)F)c2)cc1)c1c(F)cccc1I`: the Activity result in the data set with THP-1 [1] was “Non-Toxic”; with HEK293 [2] it was “Non-Toxic”; in the data set with HEK293 [3], “Non-Toxic”; with HEK293 [4] it was “Toxic”; in the data set with HEK293 [6], “Toxic”; in the data set on RAW264.7 it was “Non-Toxic”. The IC50 on Toll-like receptor 8 was found to be 1040 nM. Besides, the inhibition entry in data set [5] and in data set [7] was “Active” throughout. The inhibition entry in the data set on THP-1 [8] is “inactive”.

For `O=[N+]([O-])c1c(I)cccc1Oc1ccc(-c2nnco2)cc1`, the Activity result is listed as “Non-Toxic” with THP-1 [1]; “Non-Toxic” in the data set on HEK293 [2]; “Non-Toxic” in the data set with HEK293 [3]; “Toxic” in the data set with HEK293 [4]; “Toxic” with HEK293 [6]; “Non-Toxic” with RAW264.7. In addition, the half-maximal inhibitory concentration (IC50) at Toll-like receptor 8 stood at 300 nM. Besides, the inhibition entry in data set [5] and in data set [7] was “Active” each time. In addition, the inhibition entry with THP-1 [8] was “inactive”.

Take `O=C(Nc1ccc(Oc2cc(C(F)(F)F)cc(C(F)(F)F)c2)cc1)c1c(F)cccc1Cl`: the concentration for half-maximal inhibition (IC50) on Toll-like receptor 8 came to 1640 nM.

On to `O=C(Nc1ccc(Oc2cncc(C(F)(F)F)c2)cc1)c1c(F)cccc1Cl`, for which the Activity result in the data set with THP-1 [1] is listed as “Non-Toxic”; with HEK293 [2], “Non-Toxic”; with HEK293 [3], “Non-Toxic”; with HEK293 [4], “Toxic”; in the data set with HEK293 [6] it was “Toxic”; in the data set on RAW264.7 it was “Non-Toxic”. The 50% inhibitory concentration (IC50) on Toll-like receptor 8 was found to be 2870 nM. The inhibition entry in [5] and in data set [7] was “Active” in each case. In addition, in the data set with THP-1 [8], the inhibition result was “inactive”.

As usually defined, the IC50 is the point on the concentration scale where inhibition reaches its midpoint.
